Several values for one entry are separate records, joined by “and”; a condition that tells them apart may be missing. Identical values can stand only once. Entries after “also recorded” stand apart in the source; their conditions may differ. Like-named read-outs stand apart in the source and are kept apart here.

For data set [1] the following is noted: human, 2017, cited from earlier work.
Data set [2] concerns the target T1, mouse brain fatty acid amide hydrolase (FAAH) (Mus musculus, UniProt O08914).
T1 sequence (O08914 1-579): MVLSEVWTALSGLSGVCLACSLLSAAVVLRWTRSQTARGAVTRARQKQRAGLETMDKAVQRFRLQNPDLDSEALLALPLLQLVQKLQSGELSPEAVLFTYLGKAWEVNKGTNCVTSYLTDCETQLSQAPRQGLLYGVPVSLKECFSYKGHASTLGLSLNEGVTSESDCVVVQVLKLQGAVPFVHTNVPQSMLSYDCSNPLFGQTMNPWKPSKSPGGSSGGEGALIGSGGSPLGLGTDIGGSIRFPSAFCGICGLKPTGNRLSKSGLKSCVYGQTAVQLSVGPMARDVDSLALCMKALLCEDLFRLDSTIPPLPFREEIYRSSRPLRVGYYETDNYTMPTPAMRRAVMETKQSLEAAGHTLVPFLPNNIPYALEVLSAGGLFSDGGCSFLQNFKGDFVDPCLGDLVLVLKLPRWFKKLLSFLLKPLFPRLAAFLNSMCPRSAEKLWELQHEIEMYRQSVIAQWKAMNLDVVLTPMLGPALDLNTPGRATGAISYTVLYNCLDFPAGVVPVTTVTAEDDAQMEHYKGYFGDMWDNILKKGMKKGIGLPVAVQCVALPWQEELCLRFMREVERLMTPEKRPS
In words: Ex vivo FAAH activity in mouse brain after oral administration. The settings on record: for ED50 [95% CI] Brain: 8 hr after oral administration. The procedure, abridged: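 Liver and half-brain were collected into FAAH membrane buffer (3 mM MgCl2, 1 mM EDTA, 50 mM Tris HCl, pH 7.4) and stored at −20°C. Homogenates (15 μg protein brain, 5 μg liver) were pre-incubated 15 min at 37°C. AEA + 3H‑AEA + BSA was added for 10 min (brain) or 7 min (liver), then charcoal. Scintillation counting gave % remaining activity versus controls after blank subtraction.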

For data set [3], the target named is T2, rat brain fatty acid amide hydrolase (Rattus norvegicus, UniProt P97612).
T2 sequence (P97612 1-579): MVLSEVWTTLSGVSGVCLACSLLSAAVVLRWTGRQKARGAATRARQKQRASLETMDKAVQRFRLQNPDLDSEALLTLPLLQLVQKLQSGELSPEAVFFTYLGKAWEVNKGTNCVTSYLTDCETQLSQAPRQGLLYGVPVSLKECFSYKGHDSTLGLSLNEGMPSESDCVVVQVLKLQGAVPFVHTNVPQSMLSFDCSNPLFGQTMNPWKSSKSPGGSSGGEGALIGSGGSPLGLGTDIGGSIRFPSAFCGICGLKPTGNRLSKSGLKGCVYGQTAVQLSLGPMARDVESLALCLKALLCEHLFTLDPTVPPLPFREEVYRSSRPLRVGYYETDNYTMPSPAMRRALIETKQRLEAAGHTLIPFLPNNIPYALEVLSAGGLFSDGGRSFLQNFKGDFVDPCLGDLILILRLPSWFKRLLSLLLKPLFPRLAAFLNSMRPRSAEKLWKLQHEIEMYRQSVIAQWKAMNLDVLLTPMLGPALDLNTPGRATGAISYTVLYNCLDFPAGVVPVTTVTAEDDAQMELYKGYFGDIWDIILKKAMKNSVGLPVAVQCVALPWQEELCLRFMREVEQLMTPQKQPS
Nature of the data set: FAAH progression curves, kinetic constants k obs and k inact/K I. Type of data set: biochemical. To be noted: inhibition of rat brain FAAH, 37°C.

A further data set concerns the target CYP2E1 (Homo sapiens, UniProt P05181). In words: CYP inhibition, pooled human liver microsomes. Type of data set: in vitro ADME. The settings on record: 0.33–99.2 μM, co‐ and pre‐incubation. The procedure, abridged:
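The rate of metabolite formation was measured; testosterone was one CYP3A4 substrate. Controls: solvent vehicle, enzyme-selective inhibitors, mechanism-based inhibitors. Analysis by HPLC with online radio-detection or LC/MS/MS.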

Data set [4] deals with 229 assays for receptors, enzymes, transporters, ion channels, hormones, growth factors and inflammatory mediators. Type of data set: binding. To be noted: 10 and 50 μM.
Data set [5] can be described thus: Plasma and brain levels of BIA 10‐2474 and PF‐04457845 in mice. The settings on record: mouse; for Tmax / half-life / AUC(0-t) / Cmax: po. Format: in vivo.
For data set [6], the system named is human solute carrier (SLC) transporters. In words: Accumulation of BIA 10‐2474 in transporter‐expressing and control cells. Type of data set: in vitro ADME. The settings on record: transporter‐expressing vs control cell, all conditions tested. The essentials:
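Test compound accumulation was compared between transporter-expressing and control cells, expressed as transporter-specific fold accumulation. Transfected lines: CHO‑K1 (OAT1, OCT1), HEK293 (OAT3, OATP1B1, OATP1B3), MDCKII (OCT2, MATE1, MATE2‑K). Transporter activity was confirmed with positive control substrate or inhibitor.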

Data set [7] in a line: Protein binding to cell homogenates. Format: in vitro ADME. The settings on record: 500 μg·ml^−1 of protein.
Setting [8] is: brain (without cerebellum), 0.3 mg/kg.

Chain of CYP2E1 (P05181 whole entry): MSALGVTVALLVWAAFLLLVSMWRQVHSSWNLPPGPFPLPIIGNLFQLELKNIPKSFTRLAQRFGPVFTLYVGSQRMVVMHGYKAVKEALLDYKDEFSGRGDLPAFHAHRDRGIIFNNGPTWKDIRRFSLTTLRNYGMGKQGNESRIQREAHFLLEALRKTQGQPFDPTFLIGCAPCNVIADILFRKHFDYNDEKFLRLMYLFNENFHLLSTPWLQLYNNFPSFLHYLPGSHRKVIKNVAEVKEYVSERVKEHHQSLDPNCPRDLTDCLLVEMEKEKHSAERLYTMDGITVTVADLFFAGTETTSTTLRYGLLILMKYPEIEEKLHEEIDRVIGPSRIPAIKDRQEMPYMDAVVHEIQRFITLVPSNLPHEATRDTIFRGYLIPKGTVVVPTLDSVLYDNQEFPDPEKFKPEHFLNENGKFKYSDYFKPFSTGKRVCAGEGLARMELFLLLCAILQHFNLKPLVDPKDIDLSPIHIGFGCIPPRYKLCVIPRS

What is called inhibition is the share of the control response that was lost under treatment. The term Tmax denotes the time from dosing to the highest level. One may read the half-life as the time needed for the level to fall by half in the phase considered. A word on the AUC(0-t): it is the area under the concentration-time curve up to a stated or last time point. Higher therefore signals high exposure. In general, Cmax refers to the peak of the concentration-time curve. Take `CN(C(=O)n1cnc(-c2ccc[n+]([O-])c2)c1)C1CCCCC1` [BIA 10‐2474, 3‐(1‐(cyclohexyl (methyl)carbamoyl)‐1H‐imidazol‐4‐yl)pyridine 1‐oxide]: the results for the “maximum plasma exposure in the clinic” value in data set [1] (50 mg ref Rocha et al.) and in data set [1] (100 mg ref Rocha et al.) were “around 2 μM” and ~6 µM, respectively. The “ED50 [95% CI] Brain” value in data set [2] (480 min) is 13.5 μg·kg^−1 and 13.5 [10.2, 17.7] μg·kg^−1. Moreover, in data set [2] (po, read-out: maximal inhibition of brain FAAH), the inhibition at 0.1 mg/kg turned out to be 91.4%. In addition, in data set [3], the “k inact/K I” value was 1,243 M·s^−1. Besides, the “inhibitory effect on CYP2E1” value on CYP2E1 is “did not exhibit any inhibitory effects”. Moreover, in data set [4], the “off‐target activity at the sites studied” value is “no significant activity”. Further, the figures for the “Brain AUClast” value in data set [5] (0.1 mg·kg^−1 p.o.) and in data set [5] (0.3 mg·kg^−1 p.o.) were 11.3 ng·h/g and 60.8 ng·h/g, respectively. The “Brain C max” value in data set [5] (0.1 mg·kg^−1 p.o.) came to 5.3 ng/g; in data set [5] (0.3 mg·kg^−1 p.o.), 21.6 ng/g. For the same compound, the “maximum level in brain” value in data set [5] (0.1 mg·kg^−1 p.o., equivalent of 5.3 ng·g^−1) stood at 18 nM. Besides, the “maximum level in plasma” value in data set [5] (0.1 mg·kg^−1 p.o., equivalent of 33.0 ng·ml^−1) was 109 nM. The Tmax in data set [5] (brain (without cerebellum), 0.1 mg/kg) was found to be 1 h; in data set [5] (setting [8]), 1 h; in data set [5] (plasma, 0.1 mg/kg), 1 h; in data set [5] (plasma, 0.3 mg/kg) it was 1 h. In addition, the half-life is 1.75 h in data set [5] (setting [8]); 2.2 h in data set [5] (plasma, 0.1 mg/kg); 1.9 h in data set [5] (plasma, 0.3 mg/kg). Also, the AUC(0-t) turned out to be 110 ng·h/mL in data set [5] (plasma, 0.1 mg/kg) and 338 ng·h/mL in data set [5] (plasma, 0.3 mg/kg). For the same compound, the Cmax in data set [5] (plasma, 0.1 mg/kg) came out at 33 ng/mL; in data set [5] (plasma, 0.3 mg/kg) it was 104 ng/mL. Besides, in data set [6], the “transporter specific fold accumulations” value is reported as < 2.
With `O=C(Nc1cccnn1)N1CCC(=Cc2cccc(Oc3ccc(C(F)(F)F)cn3)c2)CC1` [PF‐04457845], in data set [2] (0.1 mg·kg^−1 p.o., 48 hr), the “brain FAAH activity, % of control levels” value was 43.8%. The “inhibition of cerebral FAAH, mean values” in data set [2] (0.1 mg·kg^−1 p.o., over 24 hr) is “above 88.7%”. For the same compound, in data set [2], the “ED50 [95% CI] Brain” value is 4.3 [1.8, 9.9] μg·kg^−1. Further, the “k inact/K I” value in data set [3] is listed as 167,333 M·s^−1. In data set [7], the “mean % free fraction ± SD” value turned out to be 28.0 ± 3.9%. Also, the “off‐target activity at the sites studied” value in data set [4] is “active at a number of sites; also recorded: significant activity at several receptors, transporters and ion channels”. Moreover, in data set [5] (0.03 mg·kg^−1 p.o.), the “Plasma AUClast” value amounted to 4.3 ng·h/mL, the “Plasma C max” value was determined as 1.3 ng/mL, the Plasma t max was 2 h and the “detection in the brain” value is reported as “not detectable”. In data set [5] (0.1 mg·kg^−1 p.o.), the “Brain AUClast” value was 22.9 ng·h/g, the “Brain C max” value worked out at 3.7 ng/g, the Brain t max amounted to 2 h and the “Plasma AUClast” value stood at 238.3 ng·h/mL. Further, in data set [5] (0.1 mg·kg^−1 p.o.), the “Plasma C max” value was found to be 38.3 ng/mL; the Plasma t max worked out at 2 h; the “brain levels, fold lower than in plasma” value was “approximately 10 fold”.

The values are drawn from publication PMC7161550 (British Journal of Pharmacology, 2020).
